The source made the active and inactive calls. The calls are words filed in the database; no cut-off is given here.
What was measured:
Zika virus [1] = assay: Antiviral activity against ZIKV FLR infected in human U87 cells assessed as inhibition of viral replication at 3 uM pretreated with compounds for 2 hrs followed by replacement with fresh medium containing compound and measured after 48 hrs by MTT assay relative to control; type: functional; conditions: U-87 MG, time 50 hrs
Procedure, shortened: (§1)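 Monolayers of 2 × 10^4 cells/well in DMEM with 2% FBS. Infected at 0.1 MOI together with compound for 2h. Wells washed with PBS, then fresh medium with compound added in duplicate and incubated 48h at 37 °C. Supernatant titred by end-point dilution: half-log dilutions on Vero monolayers in quadruplicate for 5–7 days, CPE by microscope then MTT. TCID50 compared with untreated; EC50 from dose-response fit of ≥2 independent experiments.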

dengue virus type 2 = assay: Antiviral activity against Dengue virus serotype 2 K0049 infected in Vero cells assessed as inhibition of viral replication pretreated for 2 hrs followed by replacement with fresh medium containing compound and measured after 48 hrs by MTT assay; type: functional, organism-based; procedure, shortened: as §1
Zika virus [2] = assay: (§2) Antiviral activity against ZIKV FLR infected in Vero cells assessed as inhibition of viral replication by measuring reduction in cytopathic effect at 0.3 uM preincubated with compounds for 2 hrs followed by replacement with fresh media containing compounds and measured after 48 hrs by MTT assay relative to control; type: functional; design: scale not given: the % may be the effect or the level left; conditions: time 50 hrs; procedure, shortened: as §1
Zika virus [3] = assay: Antiviral activity against ZIKV FLR infected in human U87 cells assessed as inhibition of viral replication at 1 uM pretreated with compounds for 2 hrs followed by replacement with fresh medium containing compound and measured after 48 hrs by MTT assay relative to control; type: functional; conditions: U-87 MG, time 50 hrs; procedure, shortened: as §1
Zika virus [4] = assay: Antiviral activity against ZIKV FLR infected in Vero cells assessed as reduction in NS3 viral protein level at 1 to 3 uM incubated for 48 hrs by Western blot analysis; type: functional, organism-based; conditions: dose 1-3 µM
Procedure, shortened: (§3)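 8 × 10^5 Vero cells infected at MOI 0.1 for 2h. Virus removed and cells cultured 48h in fresh medium with 2% FBS plus compound. Cells lysed in ice-cold RIPA buffer and equal total protein separated by SDS-PAGE, then transferred to PVDF. Probed with antibodies to ZIKV NS3, capsid and NS5, with β-actin as loading reference.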

Zika virus [5] = assay: Antiviral activity against ZIKV FLR infected in Vero cells assessed as reduction in NS5 viral protein level at 1 to 3 uM incubated for 48 hrs by Western blot analysis; type: functional, organism-based; conditions: dose 1-3 µM; procedure, shortened: as §3
Zika virus [6] = assay: Antiviral activity against ZIKV FLR infected in Vero cells assessed as inhibition of viral replication by measuring reduction in cytopathic effect at 1 uM preincubated with compounds for 2 hrs followed by replacement with fresh media containing compounds and further incubated for 48 hrs in presence of 1 mM GSH by MTT assay; type: functional, organism-based; conditions: time 50.0 hrs; procedure, shortened: as §1
U-87 MG = assay: Cytotoxicity against human U87 cells assessed as reduction in cell viability; type: toxicity, cell-based; conditions: u-87mg atcc
Zika virus [7] = assay: as §2, with “>=3” for “0.3”; type: functional; design: scale not given: the % may be the effect or the level left; conditions: time 50 hrs; procedure, shortened: as §1
Zika virus [8] = assay: Antiviral activity against ZIKV […] infected in Vero cells assessed as reduction in viral titer at 1 uM preinoculated virus for 2 hrs with cells followed by washout of unattached viruses and further incubated with compound for 46 hrs starting from 2 hrs post washout by MTT assay relative to control; type: functional; design: scale not given: the % may be the effect or the level left
Procedure, shortened: (§4)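 Cells inoculated with 0.1 MOI virus for 2h, then unattached virus removed by PBS wash. Compound at 1 μM added either right after washout (0h-posttreatment) or 2h after washout (2h-posttreatment). Incubated to 48h at 37 °C, then supernatant TCID50 determined by end-point dilution with CPE/MTT read-out in quadruplicate on Vero cells, relative to untreated.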

Zika virus [9] = assay: Antiviral activity against ZIKV FLR infected in mosquito C6/36 cells assessed as inhibition of viral replication pretreated with compounds for 2 hrs followed by replacement with fresh medium containing compound and measured after 48 hrs bt MTT assay; type: functional, organism-based; procedure, shortened: as §1
Zika virus [10] = assay: Antiviral activity against ZIKV FLR infected in Vero cells assessed as reduction in capsid protein level at 1 to 3 uM incubated for 48 hrs by Western blot analysis; type: functional, organism-based; conditions: dose 1-3 µM; procedure, shortened: as §3
Zika virus [11] = assay: as §2, with “1” for “0.3”; type: functional; conditions: time 50 hrs; procedure, shortened: as §1
Zika virus [12] = assay: Antiviral activity against ZIKV FLR infected in Vero cells assessed as reduction in number of viral RNA copies by qRT-PCR analysis; type: functional, organism-based; conditions: dose 0.3-10 µM
Procedure, shortened: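 Viral RNA measured in cell supernatant after compound treatment. Copies/mL calculated from a standard curve.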

dengue virus type 3 = assay: Antiviral activity against Dengue virus serotype 3 7431 infected in Vero cells assessed as inhibition of viral replication pretreated for 2 hrs followed by replacement with fresh medium containing compound and measured after 48 hrs by MTT assay; type: functional, organism-based; conditions: Dengue virus, 7431, Vero; procedure, shortened: as §1
Zika virus [13] = assay: Antiviral activity against ZIKV FLR infected in human U87 cells assessed as inhibition of viral replication at 10 uM pretreated with compounds for 2 hrs followed by replacement with fresh medium containing compound and measured after 48 hrs by MTT assay relative to control; type: functional; conditions: U-87 MG, time 50 hrs; procedure, shortened: as §1
Zika virus [14] = assay: Antiviral activity against ZIKV FLR infected in Vero cells assessed as inhibition of viral replication by measuring reduction in cytopathic effect preincubated with compounds for 2 hrs followed by replacement with fresh media containing compounds and measured after 48 hrs by MTT assay; type: functional, organism-based; procedure, shortened: as §1
Zika virus [15] = assay: Antiviral activity against ZIKV FLR infected in human U87 cells assessed as inhibition of viral replication pretreated with compounds for 2 hrs followed by replacement with fresh medium containing compound and measured after 48 hrs by MTT assay; type: functional, organism-based; conditions: U-87 MG; procedure, shortened: as §1
Zika virus [16] = assay: as §2, with “10” for “0.3”; type: functional; conditions: time 50 hrs; procedure, shortened: as §1
Zika virus [17] = assay: Antiviral activity against ZIKV FLR infected in human U87 cells assessed as inhibition of viral replication at 0.3 uM pretreated with compounds for 2 hrs followed by replacement with fresh medium containing compound and measured after 48 hrs by MTT assay relative to control; type: functional; conditions: U-87 MG, time 50 hrs; procedure, shortened: as §1
Zika virus [18] = assay: Antiviral activity against ZIKV FLR infected in Vero cells assessed as reduction in viral titer at 1 uM preinoculated virus for 2 hrs with cells followed by washout of unattached viruses and further incubated with compound for 48 hrs by MTT assay relative to control; type: functional; design: scale not given: the % may be the effect or the level left; procedure, shortened: as §4
Zika virus [19] = assay: Antiviral activity against ZIKV HN16 infected in Vero cells assessed as inhibition of viral replication by measuring reduction in cytopathic effect preincubated with compounds for 2 hrs followed by replacement with fresh media containing compounds and measured after 48 hrs by MTT assay; type: functional, organism-based; procedure, shortened: as §1

SMILES: COc1cccc(/C=C/c2nc3ccc(N4CCOCC4)cc3c(=O)n2-c2cccc(C(C)(C)C)c2)n1
- inhibition at 3 µM (Zika virus [1]): 99%
- EC50 (dengue virus type 2): 210 nM
- Activity (Zika virus [2]): 68%
- inhibition at 1 µM (Zika virus [3]): 97%
- Activity (Zika virus [4]): Active
- Activity (Zika virus [5]): Active
- Activity (Zika virus [6]): Active
- CC50 (U-87 MG): > 20000 nM
- Activity (Zika virus [7]): >99.9%
- Activity (Zika virus [8]): 68%
- EC50 (Zika virus [9]): 230 nM
- Activity (Zika virus [10]): Active
- inhibition at 1 µM (Zika virus [11]): 90%
- Activity (Zika virus [12]): Dose-Dependent Effect
- EC50 (dengue virus type 3): 120 nM
- inhibition at 10 µM (Zika virus [13]): > 99.9%
- EC50 (Zika virus [14]): 180 nM
- EC50 (Zika virus [15]): 100 nM
- inhibition at 10 µM (Zika virus [16]): 99.9%
- inhibition at 0.3 µM (Zika virus [17]): 90%
- Activity (Zika virus [18]): 68%
- EC50 (Zika virus [19]): 86 nM
